B1: Osa-1-4 twister ribozyme (parent)
chain: CCGCCUAACACUGCCAAUGCCGGUCCCAAGCCCGGAUAAAAGUGGAGGGGGCGG

The data set covers variants of B1. Kind of data set: self-cleavage, relative activity (ratio to wild type); higher = more cleavage; co-transcriptional. A digest of the protocol: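 Values are relative activity: the fraction cleaved, normalised to wild type. A doped DNA template for a 54-nucleotide twister ribozyme from Oryza sativa had 97 % wild-type base and 1 % of each other base at the 48 positions downstream of the cleavage site. The RNA was transcribed in vitro for 2 h at 37 °C so that it could cleave itself co-transcriptionally, then sequenced deeply, with cleavage status scored from the presence or absence of upstream sequence in reads.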
Regarding C33U U24G, the self-cleavage was determined as 0.03.

As for G35U U37A, the self-cleavage came to 0.92.

Consider G35U U37C, for which the self-cleavage came out at 0.94.

With G35U U37G, the self-cleavage came out at 0.89.

With G35U G44C, the self-cleavage is 0.74.

Turning to G35U G44U, the self-cleavage stood at 0.74.

As for G35U G44A, the self-cleavage stood at 0.88.

Consider G35A G49C, for which the self-cleavage worked out at 0.07.

In the case of G35A G49A, the self-cleavage worked out at 0.18.

As to G35A G49U, the self-cleavage is 0.16.

Turning to G34C U24G, the self-cleavage was 0.02.

G34C U24C: the self-cleavage was determined as 0.06.

For G34C U24A, the self-cleavage was 0.07.

For the variant G35C U37A, the self-cleavage is 0.93.

As for G35C U37G, the self-cleavage came out at 0.9.

For the variant G35C U37C, the self-cleavage worked out at 0.94.

As for G35C U12G, the self-cleavage amounted to 0.07.

With G35C U12A, the self-cleavage is 0.08.

G35C U12C: the self-cleavage was 0.09.

In the case of G35U G51C, the self-cleavage is 0.06.

With G35U G51A, the self-cleavage amounted to 0.25.

As for G35U G51U, the self-cleavage stood at 0.15.

Regarding A36C A7G, the self-cleavage was 0.11.

As to A36C A7U, the self-cleavage amounted to 0.05.

With A36C A7C, the self-cleavage came to 0.05.

Regarding A36C A41C, the self-cleavage was 0.6.

Regarding A36C A41G, the self-cleavage was 0.13.

A36C A41U: the self-cleavage stood at 0.91.

For the variant G34A U12A, the self-cleavage stood at 0.23.

Regarding G34A U12C, the self-cleavage was found to be 0.19.

With G34A U12G, the self-cleavage was found to be 0.07.

G35U G42A: the self-cleavage worked out at 0.35.

Regarding G35U G42C, the self-cleavage stood at 0.11.

Consider G35U G42U, for which the self-cleavage is 0.08.

As for G34C G47U, the self-cleavage turned out to be 0.06.

Regarding G34C G47C, the self-cleavage turned out to be 0.05.

For G34C G47A, the self-cleavage is 0.07.

As for G34U G35U, the self-cleavage was found to be 0.52.

On to G34U G35A, for which the self-cleavage is 0.6.

G34U G35C: the self-cleavage was 0.31.

Regarding G35U G48U, the self-cleavage came to 0.08.

For G35U G48C, the self-cleavage is 0.07.

For the variant G35U G48A, the self-cleavage is 0.09.

With G34U G49U, the self-cleavage was 0.11.

As to G34U G49A, the self-cleavage worked out at 0.11.

With G34U G49C, the self-cleavage is 0.06.

Turning to G34U U43C, the self-cleavage was determined as 0.15.

For the variant G34U U43G, the self-cleavage was found to be 0.07.

On to G34U U43A, for which the self-cleavage turned out to be 0.11.

For G35C G49C, the self-cleavage is 0.05.

For the variant G35C G49U, the self-cleavage was 0.05.

For the variant G35C G49A, the self-cleavage stood at 0.05.

With G34U U37C, the self-cleavage turned out to be 0.84.

As for G34U U37G, the self-cleavage was found to be 0.87.

For G34U U37A, the self-cleavage worked out at 0.79.

On to G35U G54U, for which the self-cleavage was 0.8.

Regarding G35U G54A, the self-cleavage was 0.8.

With G35U G54C, the self-cleavage amounted to 0.77.

Take G34A G35C: the self-cleavage worked out at 0.29.

Take G34A G35U: the self-cleavage was 0.8.

On to G34A G35A, for which the self-cleavage was 0.77.

A36C A40G: the self-cleavage amounted to 0.12.

For the variant A36C A40U, the self-cleavage was determined as 0.13.

With A36C A40C, the self-cleavage came to 0.05.

In the case of G35C U18G, the self-cleavage stood at 0.77.

For G35C U18C, the self-cleavage was 0.56.

On to G35C U18A, for which the self-cleavage was 0.84.

Take A36C C20U: the self-cleavage stood at 0.88.

Take A36C C20A: the self-cleavage was found to be 0.81.

As for A36C C20G, the self-cleavage worked out at 0.09.

Regarding G34U, the self-cleavage was found to be 0.82.

Take G34A: the self-cleavage stood at 0.86.

Regarding G34C, the self-cleavage was found to be 0.71.

For the variant G35C G51A, the self-cleavage came to 0.09.

Take G35C G51U: the self-cleavage came to 0.06.

Consider G35C G51C, for which the self-cleavage is 0.05.

Consider G35C G50U, for which the self-cleavage was 0.17.

For G35C G50C, the self-cleavage came out at 0.1.

As to G35C G50A, the self-cleavage amounted to 0.24.

As for A36C A39C, the self-cleavage was 0.15.

With A36C A39U, the self-cleavage came out at 0.15.

For the variant A36C A39G, the self-cleavage worked out at 0.2.

With G35U U18G, the self-cleavage was found to be 0.77.

Regarding G35U U18C, the self-cleavage is 0.5.

Take G35U U18A: the self-cleavage is 0.8.

Regarding G35C U43C, the self-cleavage amounted to 0.09.

In the case of G35C U43A, the self-cleavage is 0.14.

Turning to G35C U43G, the self-cleavage worked out at 0.1.

As to G35C G47U, the self-cleavage amounted to 0.05.

Take G35C G47A: the self-cleavage was 0.05.

With G35C G47C, the self-cleavage was 0.05.

Consider G34U G48U, for which the self-cleavage turned out to be 0.05.

Take G34U G48C: the self-cleavage amounted to 0.07.

For the variant G34U G48A, the self-cleavage is 0.07.

As for G35U G49A, the self-cleavage was 0.11.

As for G35U G49C, the self-cleavage was 0.06.

Regarding G35U G49U, the self-cleavage amounted to 0.1.

Consider G35U G53A, for which the self-cleavage was 0.62.

Consider G35U G53C, for which the self-cleavage stood at 0.07.

Take G35U G53U: the self-cleavage turned out to be 0.17.

Take G34A G54U: the self-cleavage is 0.7.

Consider G34A G54C, for which the self-cleavage worked out at 0.7.

Turning to G34A G54A, the self-cleavage turned out to be 0.64.

Take G35A G45A: the self-cleavage worked out at 0.31.

Regarding G35A G45U, the self-cleavage is 0.15.

For G35A G45C, the self-cleavage worked out at 0.06.

Consider G34A G49C, for which the self-cleavage worked out at 0.07.

With G34A G49A, the self-cleavage amounted to 0.13.

As to G34A G49U, the self-cleavage was determined as 0.1.

Turning to G34U G50C, the self-cleavage is 0.39.

As to G34U G50A, the self-cleavage was found to be 0.26.

Take G34U G50U: the self-cleavage was determined as 0.73.

Consider G34U G53C, for which the self-cleavage came to 0.05.

Consider G34U G53U, for which the self-cleavage was 0.11.

On to G34U G53A, for which the self-cleavage turned out to be 0.27.

For G35A G44A, the self-cleavage amounted to 0.8.

With G35A G44C, the self-cleavage was 0.76.

As to G35A G44U, the self-cleavage came out at 0.71.

Turning to G34C U18G, the self-cleavage amounted to 0.15.

For G34C U18C, the self-cleavage came to 0.36.

G34C U18A: the self-cleavage is 0.43.

As for G34U G47U, the self-cleavage stood at 0.1.

Consider G34U G47A, for which the self-cleavage amounted to 0.09.

For G34U G47C, the self-cleavage stood at 0.05.

G35A U37A: the self-cleavage worked out at 1.05.

As to G35A U37G, the self-cleavage was determined as 0.89.

G35A U37C: the self-cleavage came out at 0.92.

As for G35C G53C, the self-cleavage was found to be 0.06.

On to G35C G53A, for which the self-cleavage turned out to be 0.12.

As for G35C G53U, the self-cleavage came to 0.09.

Consider G35A U24G, for which the self-cleavage worked out at 0.03.

For the variant G35A U24C, the self-cleavage amounted to 0.08.

Turning to G35A U24A, the self-cleavage was 0.32.

As for C33U U43C, the self-cleavage is 0.09.

As for C33U U43A, the self-cleavage was found to be 0.19.

For C33U U43G, the self-cleavage came out at 0.09.

For the variant G35A G54C, the self-cleavage was 0.85.

With G35A G54U, the self-cleavage amounted to 0.81.

In the case of G35A G54A, the self-cleavage is 0.85.

On to G35U G47U, for which the self-cleavage worked out at 0.14.

Turning to G35U G47C, the self-cleavage amounted to 0.07.

G35U G47A: the self-cleavage is 0.15.

As to G34A G45C, the self-cleavage was 0.06.

Regarding G34A G45A, the self-cleavage turned out to be 0.15.

On to G34A G45U, for which the self-cleavage is 0.09.

Consider G34C G50C, for which the self-cleavage was found to be 0.19.

For G34C G50U, the self-cleavage worked out at 0.41.

Take G34C G50A: the self-cleavage worked out at 0.23.

Regarding G34C G45U, the self-cleavage was determined as 0.06.

On to G34C G45A, for which the self-cleavage is 0.05.

On to G34C G45C, for which the self-cleavage came out at 0.06.

In the case of G35A G47U, the self-cleavage is 0.18.

With G35A G47A, the self-cleavage was found to be 0.27.

For the variant G35A G47C, the self-cleavage is 0.11.

Consider G34C G35A, for which the self-cleavage turned out to be 0.39.

In the case of G34C G35U, the self-cleavage turned out to be 0.28.

On to G34C G35C, for which the self-cleavage was 0.11.

With A36C, the self-cleavage was 0.86.

For the variant G34A G44A, the self-cleavage is 0.69.

For G34A G44C, the self-cleavage stood at 0.58.

With G34A G44U, the self-cleavage is 0.58.

Take G34C U12C: the self-cleavage turned out to be 0.1.

As for G34C U12A, the self-cleavage amounted to 0.1.

Consider G34C U12G, for which the self-cleavage amounted to 0.08.

As to G35C G48C, the self-cleavage stood at 0.04.

In the case of G35C G48U, the self-cleavage came out at 0.04.

As to G35C G48A, the self-cleavage worked out at 0.05.
